Compound activity from PubChem.
DNA FID counter: compounds displacing fluorescent DNA intercalator, primary screen, artefact control for HCV NS3 helicase inhibitor project, biochemical, FID fluorescence. inhibition, % at 7.9 µM. 290,000 compounds, 0.17% hits. AID 1845, 2009. DNA fluorescent intercalator displacement; in the data active = inhibition above about 37%;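 note: 0% = vehicle and 100% = reference compound; higher means more ethidium bromide displaced from hairpin DNA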
IMP-1 inh: IMP-1 metallo-beta-lactamase inhibitors, primary screen, biochemical, epi-absorbance readout, Pseudomonas aeruginosa enzyme; inhibition, % at 5.6 µM; purified IMP-1, nitrocefin hydrolysis, epi-absorbance fluorescence; metallo-beta-lactamase IMP-1 (Pseudomonas aeruginosa); 290,000 compounds, 0.45% hits; AID 1556, 2009;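 active = inhibition above the mean plus 3 SD of all compounds in the same screening run, cut at about 4.5% in these data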;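 note: 0% = IMP-1 with DMSO and 100% = DMSO wells lacking enzyme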
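System: purified recombinant IMP-1 beta-lactamase. Medium: Zinc- and detergent-supplemented HEPES buffer, pH 7.1. Compound: one 5.6 µM dose […]. Schedule: 15 min preincubation plus 25 min reaction at 25 °C. Technique: Epi-absorbance fluorescence, 480 nm excitation, 530 nm emission.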
VIM-2 inh: VIM-2 metallo-beta-lactamase inhibitors, primary screen, biochemical, epi-absorbance readout, Pseudomonas aeruginosa enzyme | inhibition, % at 5.6 µM | 290,000 compounds, 0.89% hits | purified VIM-2, nitrocefin hydrolysis, epi-absorbance fluorescence;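 active = inhibition above the mean of all tested compounds plus 3 SD, cutoff set per screening run, cut at about 7.5% in these data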;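 note: red hydrolysis product quenches plate fluorescence so inhibitors raise well fluorescence; 0% = enzyme with DMSO and 100% = DMSO without enzyme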
RAD54 inh: inhibitors of human RAD54 branch migration, primary screen, biochemical, fluorescence, single point. DNA repair and recombination protein RAD54-like (Homo sapiens), Q92698. RAD54 Holliday junction branch migration, FAM/BHQ fluorescence. inhibition, % at 10.4 µM. 360,000 compounds, 0.14% hits;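 active = mean normalized replicate activity at least 40 and at least half of replicates scoring 40 or more; inconclusive = only one of the two criteria met; inactive = mean below 40 and under half of replicates reaching 40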;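 note: 0% = median of neutral control wells and 100% = median of positive control wells; inhibitors cause a drop in the FAM fluorescence signal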
PvdQ inh: P. aeruginosa PvdQ acylase inhibitors, primary screen, biochemical, fluorescence, plate reader and imaging, single point; purified PvdQ acylase; inhibition, % at 10 µM; 340,000 compounds, 0.063% hits; AID 488965, 2010; in the data active = inhibition above about 30%, passing the limit was not always enough; inconclusive = no clear call, values can overlap the other calls;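 note: 0% = vehicle neutral wells and 100% = reference inhibitor wells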
DNA binding: DNA binding of candidate compounds, dose response, artefact control for RAD54 inhibitor project, biochemical, fluorescence polarization, cherry-pick. shares compounds with RAD54 inh. Acridine orange-DNA displacement, 20 min. AC50, µM (doses to about 35 µM), for inactives: top-dose activity change, negative = DNA binding. 460 compounds, 8% hits;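 active = signal drop giving an AC50 within twice the top valid tested concentration of each sample, actives reach about 35 µM in these data; inactive = activity opposite to expected, plus the rest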;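 note: polarization loss reports compound binding to salmon sperm DNA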
Starred values were filed as active, the others as inactive; ? = inconclusive; / = not tested or not shown. Sampled rows, rich in hits. Any-hit rate of the full collection: about 1%.

SMILES	DNA FID counter	IMP-1 inh	VIM-2 inh	RAD54 inh	PvdQ inh	DNA binding
COC(=O)[C@H]1[C@H](CO)[C@H]2Cn3c(ccc(-c4ccccc4)c3=O)[C@@H]1N2S(=O)(=O)c1ccccc1C	/	/	/	0.2	/	/
CC(Cc1ccccc1)NCc1ccccc1O (centres undefined)	6.4	-0.7	0.8	-3.4	-8.3	/
Cc1ccc(-c2nc(N(C)C3CCN(C)CC3)c3ccccc3n2)cc1	68.8*	-3.2	10.9*	96.5*	2.5	-21.7%
Nc1ccc(C2(c3ccc(N)cc3)CN3CCC2CC3)cc1	1.8	-5.9	-3.3	96.2*	-2.6	-0.3%
CC(Cc1ccccc1)NCC(=O)Nc1cc(N(C)C)nc2ccccc12 (centres undefined)	28.9	-1.6	0.5	?	-5.4	-1.9%
CN1CCC(n2nccc2N)CC1	4.3	1.7	0.7	10.2	-6.8	/
Nc1ccnn1C1CCNCC1	11.5	25.0*	-0.6	93.1*	-13.7	2.8%
CN1CCC(N(C)c2ncnc3ccc(Br)cc23)CC1	3.7	-0.6	-0.8	10.5	-4.9	/
COC(=O)[C@H]1[C@H](CO)[C@H]2Cn3c(ccc(-c4ccccc4)c3=O)[C@@H]1N2CC1CC1	/	/	/	-2.3	/	/
COC(=O)[C@@H]1[C@@H](CO)[C@@H]2Cn3c(ccc(-c4ccc(F)cc4)c3=O)[C@H]1N2C(=O)c1ccccc1F	/	/	/	1.6	/	/
